Measurements reported in ChEMBL document CHEMBL3091326, “Design, synthesis, and evaluation of curcumin-derived arylheptanoids for glioblastoma and neuroblastoma cytotoxicity” (Bioorg Med Chem Lett, 2013).

Columns and labels:
SK-N-FI = assay: Cytotoxicity against human SK-N-FI cells after 5 days by methylene blue staining assay; format: functional, cell-based; conditions: 120 h
Procedure, shortened: (§1)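 Cells exposed in triplicate to vehicle or increasing compound concentrations; survival read 5 days post-exposure. Cell mass quantified by methylene blue staining, dye solubilized in 0.1N HCl, absorbance at 610nm. Mean and standard deviation; significance vs media control by Dunnett's multiple comparisons test. IC50 derived from dose-response data.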

SK-N-SH = assay: Cytotoxicity against human SK-N-SH cells after 5 days by methylene blue staining assay; format: functional, cell-based; conditions: 120 h; procedure, shortened: as §1
[1] = Cytotoxicity against human U87MG cells after 5 days by methylene blue staining assay; format: functional, cell-based, U-87MG ATCC; conditions: U-87 MG, 120 h; procedure, shortened: as §1
[2] = Cytotoxicity against p53-knockdown human U87MG cells after 5 days by methylene blue staining assay; format: functional, cell-based, U-87MG ATCC; conditions: U-87 MG, 120 h; procedure, shortened: as §1
[3] = Cytotoxicity against human U87MG cells expressing sh-GFP after 5 days by methylene blue staining assay; format: functional, cell-based, U-87MG ATCC; conditions: U-87 MG, 120 h; procedure, shortened: as §1
[4] = Cytotoxicity against human CD34-positive blood stem/progenitor cells at 0.3 to 30 uM after 10 to 14 days by inverted light microscopic analysis; format: cell-based
Procedure, shortened: (§2)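 Human CD34+ progenitor cells isolated from umbilical cord blood, treated in triplicate at 0.3, 3.0 and 30 µM in colony-forming unit assays. Progenitor cell (colony) frequency determined after 14 days; compared against control.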

[5] = Cytotoxicity against human CD34-positive blood stem/progenitor cells at 30 uM after 10 to 14 days by inverted light microscopic analysis relative to control; format: cell-based; procedure, shortened: as §2

Question: For `COc1cc(OC)c(C(C#CCCc2ccc(O[Si](C)(C)C(C)(C)C)cc2)CC(=O)c2ccc(O[Si](C)(C)C(C)(C)C)cc2)c(OC)c1` (centres undefined), which IC50 (SK-N-FI) is on record?
Answer: > 100 µM

Question: What about the IC50 (SK-N-SH) of the same compound?
Answer: 48.8 µM

Question: What about the IC50 [1] of the same compound?
Answer: 19.1 µM

Question: For `COc1cc(OC)c(C(C#CCCc2ccc(O[Si](C)(C)C(C)(C)C)cc2)CC(=O)c2ccc(OC(C)=O)cc2)c(OC)c1` (centres undefined), which IC50 [2] is on record?
Answer: 7 µM

Question: What about the IC50 (SK-N-FI) of the same compound?
Answer: 22.1 µM

Question: And the IC50 [3]?
Answer: 6.9 µM

Question: What about the Activity [4] of the same compound?
Answer: Non-toxic

Question: And the IC50 (SK-N-SH)?
Answer: 11.7 µM

Question: What about the Activity [5] of the same compound?
Answer: 20%

Question: And the IC50 [1]?
Answer: 8 µM

Question: What does the source list for `COc1cc(OC)c(C(C#CCCc2ccc(O[Si](C)(C)C(C)(C)C)cc2)CC(=O)c2ccc(O)cc2)c(OC)c1` (centres undefined)?
Answer: IC50 [2]: 7 µM; IC50 (SK-N-FI): 31.1 µM; IC50 [3]: 7 µM; Activity [4]: Non-toxic; IC50 (SK-N-SH): 18.1 µM; IC50 [1]: 7.5 µM

Question: Which results are given for `COc1cc(/C=C/C(=O)CC(=O)/C=C/c2ccc(O)c(OC)c2)ccc1O` [CURCUMIN]?
Answer: IC50 (SK-N-FI): 11.3 µM; IC50 (SK-N-SH): 6.4 µM; IC50 [1]: 8.1 µM
